Test results: ChEMBL document CHEMBL3046318, “Synthesis of a combinatorial library of amides and its evaluation against the fall armyworm, Spodoptera frugiperda” (2011)

Assays:
Assay type in all cases: functional
Spodoptera frugiperda [1] = test: Insecticidal activity against 5 day old second instar larvae of Spodoptera frugiperda (fall armyworm) measured after 48 hr topical administration
Outline: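 Topical application to second instar larvae, 1 μL per insect in acetone (control: acetone alone). About 300 mg of artificial diet supplied 1 h after application. Mortality counted at 48 h. Five replicates. Single-sample screens of mixtures were run at 2000 mg L-1, with means compared by Tukey test (P ≤ 0.05). LD50 from log dose probit lines, with Abbott correction for control mortality.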

Spodoptera frugiperda [2] = test: Insecticidal activity against pupal phase Spodoptera frugiperda (fall armyworm) assessed as mortality at 1 mg/kg compound administration with artificial diet (reference value: 13.3%)
Outline: (§1)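 Ingestion assay on first instar larvae (1 day old), 30 per treatment and per control. Compound was dissolved in acetone, mixed with the diet's ascorbic acid (1.8 g), dried under vacuum at 40 °C, then incorporated into a bean/wheat germ artificial diet at 1-100 mg kg-1. Mortality recorded for the larval phase, the pupal phase and the total cycle.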

Spodoptera frugiperda [3] = test: Insecticidal activity against larval phase Spodoptera frugiperda (fall armyworm) assessed as mortality at 1 mg/kg compound administration with artificial diet (reference value: 6.66%); outline: as §1
Spodoptera frugiperda [4] = test: Insecticidal activity against Spodoptera frugiperda (fall armyworm) during total cycle assessed as mortality at 10 mg/kg compound administration with artificial diet (reference value: 13.3%); outline: as §1
Spodoptera frugiperda [5] = test: Insecticidal activity against pupal phase Spodoptera frugiperda (fall armyworm) assessed as mortality at 10 mg/kg compound administration with artificial diet (reference value: 13.3%); outline: as §1
Spodoptera frugiperda [6] = test: Insecticidal activity against larval phase Spodoptera frugiperda (fall armyworm) assessed as mortality at 10 mg/kg compound administration with artificial diet (reference value: 6.66%); outline: as §1
Spodoptera frugiperda [7] = test: Insecticidal activity against Spodoptera frugiperda (fall armyworm) during total cycle assessed as mortality at 50 mg/kg compound administration with artificial diet (reference value: 13.3%); outline: as §1
Spodoptera frugiperda [8] = test: Insecticidal activity against pupal phase Spodoptera frugiperda (fall armyworm) assessed as mortality at 50 mg/kg compound administration with artificial diet (reference value: 13.3%); outline: as §1
Spodoptera frugiperda [9] = test: Insecticidal activity against larval phase Spodoptera frugiperda (fall armyworm) assessed as mortality at 50 mg/kg compound administration with artificial diet (reference value: 6.66%); outline: as §1
Spodoptera frugiperda [10] = test: Insecticidal activity against Spodoptera frugiperda (fall armyworm) during total cycle assessed as mortality at 100 mg/kg compound administration with artificial diet (reference value: 13.3%); outline: as §1
Spodoptera frugiperda [11] = test: Insecticidal activity against pupal phase Spodoptera frugiperda (fall armyworm) assessed as mortality at 100 mg/kg compound administration with artificial diet (reference value: 13.3%); outline: as §1
Spodoptera frugiperda [12] = test: Insecticidal activity against larval phase Spodoptera frugiperda (fall armyworm) assessed as mortality at 100 mg/kg compound administration with artificial diet (reference value: 6.66%); outline: as §1
Spodoptera frugiperda [13] = test: Insecticidal activity against Spodoptera frugiperda (fall armyworm) during total cycle assessed as mortality at 1 mg/kg compound administration with artificial diet (reference value: 13.3%); outline: as §1

Structure (SMILES) | LD50 (Spodoptera frugiperda [1]) [µg/mg] | mortality at 1 mg/kg (Spodoptera frugiperda [2]) [%] | mortality at 1 mg/kg (Spodoptera frugiperda [3]) [%] | mortality at 10 mg/kg (Spodoptera frugiperda [4]) [%] | mortality at 10 mg/kg (Spodoptera frugiperda [5]) [%] | mortality at 10 mg/kg (Spodoptera frugiperda [6]) [%] | mortality at 50 mg/kg (Spodoptera frugiperda [7]) [%] | mortality at 50 mg/kg (Spodoptera frugiperda [8]) [%] | mortality at 50 mg/kg (Spodoptera frugiperda [9]) [%] | mortality at 100 mg/kg (Spodoptera frugiperda [10]) [%] | mortality at 100 mg/kg (Spodoptera frugiperda [11]) [%] | mortality at 100 mg/kg (Spodoptera frugiperda [12]) [%] | mortality at 1 mg/kg (Spodoptera frugiperda [13]) [%]
O=C(c1ccc(OC(F)(F)F)cc1)N1CCCCC1 | 8.15 | – | – | – | – | – | – | – | – | – | – | – | –
O=C(/C=C/c1ccc(OC(F)(F)F)cc1)N1CCCCC1 | 0.793 | 61.4 | 65.8 | 86.6 | 48.6 | 63.3 | 93.3 | 69.4 | 73.3 | 86.6 | 75 | 55 | 83.3
